Measured values: ChEMBL document CHEMBL1926614, “Substituted thiazoles V. synthesis and antitumor activity of novel thiazolo[2,3-b]quinazoline and pyrido[4,3-d]thiazolo[3,2-a]pyrimidine analogues” (2012)
The source made the active and inactive calls. No cut-off for these calls is given here.

Key:
Assay type in all cases: functional
[1] = test system: MOLT-4; test: Growth inhibition of human MOLT4 cells at 10 uM after 48 hrs by coulter counting
Summary of the method: (§1)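 Single-dose primary screen across the full NCI 60-cell-line panel. Stocks were made in DMSO and diluted in PBS to a final DMSO below 1%. Cultures at 6 × 10⁴ cells/ml were run in duplicate wells alongside PBS/DMSO vehicle controls at 37 °C in humidified 5% CO₂. Data were expressed as percent growth of treated cells.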

[2] = test system: NCI-H522; test: Growth inhibition of human NCI-H522 cells at 10 uM after 48 hrs by coulter counting; summary of the method: as §1
[3] = test system: CCRF-CEM; test: Growth inhibition of human CCRF-CEM cells at 10 uM after 48 hrs by coulter counting; details: read-out: GI; summary of the method: as §1
[4] = test system: HCT-116; test: Growth inhibition of human HCT116 cells at 10 uM after 48 hrs by coulter counting; summary of the method: as §1
[5] = test system: UO-31; test: Growth inhibition of human UO31 cells at 10 uM after 48 hrs by coulter counting
Summary of the method: (§2)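 Single-dose screen in the NCI 60 human tumor cell line panel (nine subpanels). Compounds dissolved in DMSO and diluted in phosphate buffered saline, keeping final DMSO below 1%. Added in duplicate wells to cells at 6 × 10⁴ cells/ml. Controls held PBS and DMSO at matching dilutions. Incubated at 37 °C, humidified, 5% CO₂. Reported as percent growth of treated cells.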

[6] = test system: UACC-257; test: Growth inhibition of human UACC257 cells at 10 uM after 48 hrs by coulter counting; summary of the method: as §2
[7] = test system: LOX IMVI; test: Growth inhibition of human LOXIMVI cells at 10 uM after 48 hrs by coulter counting; summary of the method: as §1
[8] = test system: MDA-MB-435; test: Growth inhibition of human MDA-MB-435 cells at 10 uM after 48 hrs by coulter counting; summary of the method: as §1
[9] = test system: M14; test: Growth inhibition of human M14 cells at 10 uM after 48 hrs by coulter counting; summary of the method: as §1
[10] = test system: RPMI-8226; test: Growth inhibition of human RPMI8226 cells at 10 uM after 48 hrs by coulter counting; summary of the method: as §1
[11] = test system: NCI-H460; test: Growth inhibition of human NCI-H460 cells at 10 uM after 48 hrs by coulter counting; summary of the method: as §1
[12] = test system: ACHN; test: Growth inhibition of human ACHN cells at 10 uM after 48 hrs by coulter counting; summary of the method: as §1
[13] = test system: SK-MEL-28; test: Growth inhibition of human SK-MEL-28 cells at 10 uM after 48 hrs by coulter counting; details: SK-MEL-28, 48 h, read-out: GI; summary of the method: as §1
[14] = test system: SF-268; test: Growth inhibition of human SF268 cells at 10 uM after 48 hrs by coulter counting; details: SF-268, 48 h, read-out: GI; summary of the method: as §1
[15] = test system: HT-29; test: Growth inhibition of human HT-29 cells at 10 uM after 48 hrs by coulter counting; summary of the method: as §1
[16] = test system: BT-549; test: Growth inhibition of human BT549 cells at 10 uM after 48 hrs by coulter counting; summary of the method: as §1
[17] = Cytotoxicity against human colon cancer cells after 48 hrs by coulter counting; details: Cancer cell lines
Summary of the method: (§3)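 NCI 60-cell-line panel covering nine tumour subpanels, tested over a 5-log dose range. Compounds were dissolved in DMSO and diluted in phosphate-buffered saline to a final DMSO below 1%. Wells held 6 × 10⁴ cells/ml and were run in duplicate. Controls contained PBS and DMSO at matching dilutions. Incubation was at 37 °C in humidified 5% CO₂. GI₅₀, TGI and LC₅₀ were reported.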

[18] = test system: IGROV-1; test: Growth inhibition of human IGROV1 cells at 10 uM after 48 hrs by coulter counting; summary of the method: as §1
[19] = test system: SNB-75; test: Growth inhibition of human SNB75 cells at 10 uM after 48 hrs by coulter counting; details: SNB-75, 48 h, read-out: GI; summary of the method: as §1
[20] = test system: DU-145; test: Growth inhibition of human DU145 cells at 10 uM after 48 hrs by coulter counting; summary of the method: as §1
[21] = test system: HOP-62; test: Growth inhibition of human HOP62 cells at 10 uM after 48 hrs by coulter counting; summary of the method: as §1
[22] = test system: NSCLC; test: Cytotoxicity against human NSCLC cells after 48 hrs by coulter counting; summary of the method: as §3
[23] = Cytotoxicity against human breast cancer cells after 48 hrs by coulter counting; details: Cancer cell lines; summary of the method: as §3
[24] = test system: A549; test: Growth inhibition of human A549 cells at 10 uM after 48 hrs by coulter counting; summary of the method: as §1
[25] = test system: SNB-19; test: Growth inhibition of human SNB19 cells at 10 uM after 48 hrs by coulter counting; details: SNB-19, 48 h, read-out: GI; summary of the method: as §1
[26] = test system: CAKI-1; test: Growth inhibition of human Caki1 cells at 10 uM after 48 hrs by coulter counting; summary of the method: as §1
[27] = test system: K562; test: Growth inhibition of human K562 cells at 10 uM after 48 hrs by coulter counting; summary of the method: as §1
[28] = test system: A498; test: Growth inhibition of human A498 cells at 10 uM after 48 hrs by coulter counting; summary of the method: as §1
[29] = test system: NCI-H226; test: Growth inhibition of human NCI-H226 cells at 10 uM after 48 hrs by coulter counting; summary of the method: as §1
[30] = test system: HCC 2998; test: Growth inhibition of human HCC2998 cells at 10 uM after 48 hrs by coulter counting; summary of the method: as §1
[31] = test system: KM12; test: Growth inhibition of human KM12 cells at 10 uM after 48 hrs by coulter counting; summary of the method: as §1
[32] = Cytotoxicity against human CNS cancer cells after 48 hrs by coulter counting; details: Cancer cell lines; summary of the method: as §3
[33] = test system: UACC-62; test: Growth inhibition of human UACC62 cells at 10 uM after 48 hrs by coulter counting; summary of the method: as §2
[34] = test system: NCI/ADR-RES; test: Growth inhibition of human NCI/ADR-RES cells at 10 uM after 48 hrs by coulter counting; details: read-out: GI; summary of the method: as §1
[35] = Cytotoxicity against human leukemia cells after 48 hrs by coulter counting; details: Leukemia cell; summary of the method: as §3
[36] = test system: SR; test: Growth inhibition of human SR cells at 10 uM after 48 hrs by coulter counting; summary of the method: as §2
[37] = test system: MCF7; test: Growth inhibition of human MCF7 cells at 10 uM after 48 hrs by coulter counting; details: MCF7, 48 h, read-out: GI; summary of the method: as §1
[38] = Cytotoxicity against human ovarian cancer cells after 48 hrs by coulter counting; details: Cancer cell lines; summary of the method: as §3
[39] = test system: OVCAR-4; test: Growth inhibition of human OVCAR4 cells at 10 uM after 48 hrs by coulter counting; details: OVCAR-4, 48 h, read-out: GI; summary of the method: as §1
[40] = test system: SK-MEL-5; test: Growth inhibition of human SK-MEL-5 cells at 10 uM after 48 hrs by coulter counting; summary of the method: as §1
[41] = test system: SK-MEL-2; test: Growth inhibition of human SK-MEL-2 cells at 10 uM after 48 hrs by coulter counting; summary of the method: as §1
[42] = test system: SF-295; test: Growth inhibition of human SF295 cells at 10 uM after 48 hrs by coulter counting; summary of the method: as §1
[43] = Growth inhibition of human NCI-322M cells at 10 uM after 48 hrs by coulter counting; details: read-out: GI; summary of the method: as §1
[44] = test system: U-251; test: Growth inhibition of human U251 cells at 10 uM after 48 hrs by coulter counting; summary of the method: as §2
[45] = Cytotoxicity against human prostate cancer cells after 48 hrs by coulter counting; details: Cancer cell lines; summary of the method: as §3
[46] = test system: T47D; test: Growth inhibition of human T47D cells at 10 uM after 48 hrs by coulter counting; details: read-out: GI; summary of the method: as §2
[47] = test system: EKVX; test: Growth inhibition of human EKVX cells at 10 uM after 48 hrs by coulter counting; summary of the method: as §1
[48] = test system: SF-539; test: Growth inhibition of human SF539 cells at 10 uM after 48 hrs by coulter counting; details: SF-539, 48 h, read-out: GI; summary of the method: as §1
[49] = Cytotoxicity against human renal cancer cells after 48 hrs by coulter counting; details: Cancer cell lines; summary of the method: as §3
[50] = test system: HL-60(TB); test: Growth inhibition of human HL-60(TB) cells at 10 uM after 48 hrs by coulter counting
Summary of the method: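 Test compound was dissolved in DMSO and diluted in phosphate-buffered saline to a final DMSO level below 1%. Dilutions were plated in duplicate with cell culture at 6 × 10⁴ cells/ml. Vehicle controls held PBS and DMSO at matching dilutions. Incubation was at 37 °C, humidified, under 5% CO₂. Data were reported as percent growth of treated cells.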

[51] = test system: NCI-H23; test: Growth inhibition of human NCI-H23 cells at 10 uM after 48 hrs by coulter counting; summary of the method: as §1
[52] = read-out: LC50 (the source's name)

For COc1cc(/C=C2\CCCC3=C2N=C2SC=CN2C3c2cc(OC)c(OC)c(OC)c2)cc(OC)c1OC (stereo not given), the “growth inhibition (GI)” value [1] was “Active”, the “growth inhibition (GI)” value [2] was “Active” and the inhibition of growth at 10 µM [3] was 94.1%. The “growth inhibition (GI)” value [4] was “Active”, the “growth inhibition (GI)” value [5] was “Active” and the “growth inhibition (GI)” value [6] was “Active”. For the same molecule, the “growth inhibition (GI)” value [7] was “Active”, the “growth inhibition (GI)” value [8] was “Active” and the “growth inhibition (GI)” value [9] was “Active”. The “growth inhibition (GI)” value [10] was “Active”, the “growth inhibition (GI)” value [11] was “Active” and the “growth inhibition (GI)” value [12] was “Active”. The inhibition of growth at 10 µM [13] was 89.7%, the inhibition of growth at 10 µM [14] was 95% and the “growth inhibition (GI)” value [15] was “Active”. The “growth inhibition (GI)” value [16] was “Active”, the GI50 [17] was 1.6 µM and the “growth inhibition (GI)” value [18] was “Active”. For the same molecule, the inhibition of growth at 10 µM [19] was 65%, the “growth inhibition (GI)” value [20] was “Active” and the “growth inhibition (GI)” value [21] was “Active”. For the same molecule, the GI50 [22] was 2.3 µM, the TGI [22] was greater than 100 µM and the CC50 [22, 52] was greater than 100 µM. For the same molecule, the GI50 [23] was 2.2 µM, the TGI [23] was greater than 100 µM and the CC50 [23, 52] was greater than 100 µM. For the same molecule, the “growth inhibition (GI)” value [24] was “Active”, the inhibition of growth at 10 µM [25] was 79% and the “growth inhibition (GI)” value [26] was “Active”. For the same molecule, the “growth inhibition (GI)” value [27] was “Active”, the “growth inhibition (GI)” value [28] was “Active” and the “growth inhibition (GI)” value [29] was “Active”. The “growth inhibition (GI)” value [30] was “Active”, the “growth inhibition (GI)” value [31] was “Active” and the GI50 [32] was 47.8 µM. The LC50 [32] was greater than 100 µM, the TGI [32] was greater than 100 µM and the “growth inhibition (GI)” value [33] was “Active”. The inhibition of growth at 10 µM [34] was 90.5%, the GI50 [35] was 2 µM and the TGI [35] was greater than 100 µM. For the same molecule, the CC50 [35, 52] was greater than 100 µM, the “growth inhibition (GI)” value [36] was “Active” and the inhibition of growth at 10 µM [37] was 76%. For the same molecule, the GI50 [38] was 1.9 µM, the TGI [38] was greater than 100 µM and the CC50 [38, 52] was greater than 100 µM. The inhibition of growth at 10 µM [39] was 79.5%, the “growth inhibition (GI)” value [40] was “Active” and the “growth inhibition (GI)” value [41] was “Active”. For the same molecule, the “growth inhibition (GI)” value [42] was “Active”, the inhibition of growth at 10 µM [43] was 99.5% and the “growth inhibition (GI)” value [44] was “Active”. For the same molecule, the GI50 [45] was 2 µM, the LC50 (concentration killing 50% of cells) [45] was greater than 100 µM and the TGI [45] was greater than 100 µM. For the same molecule, the inhibition of growth at 10 µM [46] was 69%, the “growth inhibition (GI)” value [47] was “Active” and the inhibition of growth at 10 µM [48] was 91.3%. It also gave a GI50 [49] of 1.8 µM, an LC50 (concentration giving 50% net cell kill) [49] greater than 100 µM and a TGI [49] greater than 100 µM. The “growth inhibition (GI)” value [50] was “Active” and the “growth inhibition (GI)” value [51] was “Active”.
